What was measured:
Candida albicans [1] = experiment: Fungicidal activity against Candida albicans SP3876 after 96 hrs; format: functional; settings: SP3876, 96 h, read-out: MFC99.9
Method in brief: (§1)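 After the 48 h, 28 °C broth microdilution in MOPS-buffered RPMI 1640 (inoculum (0.5−1) × 10^3 CFU/mL), 50 μL from each well was plated on YM agar for a further 48 h at 28 °C. MFC is the lowest concentration killing at least 99.9% of cells. Triplicate, three biological replicates.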

Erythrocyte = experiment: Hemolytic activity in human RBC after 1 hr; format: ADME, cell-based
Method in brief: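 Fresh human erythrocytes, diluted 10-fold in PBS pH 7.4, were mixed with equal volumes of peptide and held 1 h at 37 °C. After centrifugation at 1000g, supernatant hemoglobin was read at 576 nm. PBS set 0% and 0.1% Triton X-100 set 100% lysis. MHC is the concentration causing 10% hemolysis. At least three experiments were run, each in technical triplicate.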

[2] = tested on: Staphylococcus epidermidis; experiment: Bactericidal activity against Staphylococcus epidermidis ATCC 12228; format: functional; settings: read-out: MBC99.9
Method in brief: (§2)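 Wells from the 24 h, 37 °C MHB microdilution plates (bacteria at a final (0.5−1) × 10^5 CFU/mL; peptide diluted in 0.2% BSA) were plated on agar and incubated overnight. MBC is the lowest concentration killing >99.9% of cells. Each test was reproduced at least 3 times.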

Candida albicans [3] = experiment: Fungicidal activity against Candida albicans SP3902 after 96 hrs; format: functional; settings: SP3902, 96 h, read-out: MFC99.9; method in brief: as §1
Candida parapsilosis [4] = experiment: Antifungal activity against Candida parapsilosis cgmcc 2.3989 after 48 hrs by broth microdilution method; format: functional; settings: Lodderomyces parapsilosis, cgmcc 2.3989, 48 h
Method in brief: (§3)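 Modified CLSI M27-A2 broth microdilution. Yeast were suspended in MOPS-buffered RPMI 1640 at a final (0.5−1) × 10^3 CFU/mL and mixed 1:1 with peptide serially diluted in 0.2% BSA. Plates were incubated 48 h at 28 °C and read at A492. MIC is the lowest concentration giving 95% inhibition. Run in triplicate with three biological replicates.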

Candida albicans [5] = experiment: Antifungal activity against Candida albicans cgmcc 2.2086 in presence of KCl by broth dilution method; format: functional
Escherichia coli [6] = experiment: Antibacterial activity against Escherichia coli ATCC 25922 after 18 hrs in presence of MgCl2 by broth dilution method; format: functional; settings: ATCC 25922, 18 h
Staphylococcus aureus [7] = experiment: Antibacterial activity against Staphylococcus aureus ATCC 29213 after 24 hrs; format: functional; settings: ATCC 29213, 24 h
Method in brief: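 Modified NCCLS broth microdilution. Mid-log bacteria at (0.5−1) × 10^5 CFU/mL in MHB were mixed 1:1 with peptide serially diluted in 0.2% BSA and incubated 24 h at 37 °C. Absorbance was read at 492 nm; MIC is the lowest concentration inhibiting 95% of growth. At least 3 repeats.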

Staphylococcus aureus [8] = experiment: Bactericidal activity against Staphylococcus aureus ATCC 25923; format: functional; settings: read-out: MBC99.9; method in brief: as §2
Candida albicans [9] = experiment: Antifungal activity against Candida albicans SP3931 after 48 hrs by broth microdilution method; format: functional; settings: SP3931, 48 h
Method in brief: (§4)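 Modified CLSI M27-A2 broth microdilution. Yeast at (0.5−1) × 10^3 CFU/mL in MOPS-buffered RPMI 1640 was mixed 1:1 with peptide serially diluted in 0.2% BSA and incubated 48 h at 28 °C. Absorbance was read at 492 nm; MIC is the lowest concentration inhibiting 95% of growth. Triplicate, three biological replicates.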

Candida tropicalis = experiment: Antifungal activity against Candida tropicalis cgmcc 2.1975 after 48 hrs by broth microdilution method; format: functional; settings: cgmcc 2.1975, 48 h; method in brief: as §3
Candida albicans [10] = experiment: Fungicidal activity against fluconazole-resistant Candida albicans 56214 after 96 hrs; format: functional; settings: Candida albicans, 56214, 96 h; read-out: MFC99.9; method in brief: as §1
[11] = Cytotoxicity against mouse RAW264.7 cells assessed as cell viability at 2 to 64 uM after 24 hrs by MTT assay relative to control; format: cell-based; settings: read-out: Activity
Method in brief: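 MTT viability assay. RAW264.7 or HEK293T cells at (1.0−2.0) × 10^5 per well were exposed to a peptide concentration series for 24 h at 37 °C in 5% CO2. MTT was then added at 0.5 mg/mL final for 4 h; formazan was dissolved in DMSO and read at 570 nm. Results average three independent trials.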

Candida albicans [12] = experiment: Antifungal activity against fluconazole-resistant Candida albicans 56214 after 48 hrs by broth microdilution method; format: functional; settings: Candida albicans, 56214, 48 h; method in brief: as §4
Escherichia coli [13] = experiment: Antibacterial activity against Escherichia coli ATCC 25922 after 18 hrs in presence of FeCl3 by broth dilution method; format: functional; settings: ATCC 25922, 18 h
Escherichia coli [14] = experiment: Bactericidal activity against Escherichia coli ATCC 25922; format: functional; settings: read-out: MBC99.9; method in brief: as §2
Candida parapsilosis [15] = experiment: Fungicidal activity against Candida parapsilosis cgmcc 2.3989 after 96 hrs; format: functional; settings: Lodderomyces parapsilosis, cgmcc 2.3989, 96 h; read-out: MFC99.9
Method in brief: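 Wells from the 48 h, 28 °C RPMI 1640/MOPS microdilution plates were plated on YM agar and incubated a further 48 h at 28 °C. MFC is the lowest concentration killing at least 99.9% of cells. Run in triplicate with three biological replicates.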

Escherichia coli [16] = experiment: Bactericidal activity against Escherichia coli 1005; format: functional; settings: read-out: MBC99.9; method in brief: as §2
Escherichia coli [17] = experiment: Antibacterial activity against Escherichia coli ATCC 25922 after 18 hrs in presence of KCl by broth dilution method; format: functional; settings: ATCC 25922, 18 h
Candida albicans [18] = experiment: Antifungal activity against Candida albicans cgmcc 2.2086 in presence of NaCl by broth dilution method; format: functional
Escherichia coli [19] = experiment: Antibacterial activity against Escherichia coli ATCC 25922 after 18 hrs in presence of ZnCl2 by broth dilution method; format: functional; settings: ATCC 25922, 18 h
Escherichia coli [20] = experiment: Antibacterial activity against Escherichia coli ATCC 25922 after 18 hrs in presence of CaCl2 by broth dilution method; format: functional; settings: ATCC 25922, 18 h
Candida albicans [21] = experiment: Antifungal activity against Candida albicans 14936 after 48 hrs by broth microdilution method; format: functional; settings: Candida albicans, 14936, 48 h; method in brief: as §4
Candida albicans [22] = experiment: Fungicidal activity against Candida albicans 58288 after 96 hrs; format: functional; settings: Candida albicans, 58288, 96 h; read-out: MFC99.9; method in brief: as §1
Candida albicans [23] = experiment: Antifungal activity against Candida albicans SP3876 after 48 hrs by broth microdilution method; format: functional; settings: SP3876, 48 h; method in brief: as §4
[24] = tested on: Staphylococcus epidermidis; experiment: Antibacterial activity against Staphylococcus epidermidis ATCC 12228 after 24 hrs; format: functional; settings: ATCC 12228, 24 h
Method in brief: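 Broth microdilution. Mid-log bacteria in MHB at a final (0.5−1) × 10^5 CFU/mL were mixed with equal volumes of peptide serially diluted in 0.2% BSA. Plates were incubated 24 h at 37 °C and read at A492. MIC is the lowest concentration inhibiting 95% of growth. Each test was repeated at least 3 times.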

Candida albicans [25] = experiment: Fungicidal activity against fluconazole-resistant Candida albicans 17546 after 96 hrs; format: functional; settings: Candida albicans, 17546, 96 h; read-out: MFC99.9; method in brief: as §1
Candida albicans [26] = experiment: Fungicidal activity against Candida albicans SP3931 after 96 hrs; format: functional; settings: SP3931, 96 h, read-out: MFC99.9; method in brief: as §1
Candida albicans [27] = experiment: Antifungal activity against Candida albicans cgmcc 2.2086 after 48 hrs by broth microdilution method; format: functional; settings: cgmcc 2.2086, 48 h; method in brief: as §4
Candida albicans [28] = experiment: Antifungal activity against fluconazole-resistant Candida albicans 17546 after 48 hrs by broth microdilution method; format: functional; settings: Candida albicans, 17546, 48 h; method in brief: as §4

| Substance | MFC (Candida albicans [1]) | HC10 (Erythrocyte) | MBC [2] | MFC (Candida albicans [3]) | MIC95 (Candida parapsilosis [4]) | MIC (Candida albicans [5]) | MIC (Escherichia coli [6]) | MIC95 (Staphylococcus aureus [7]) | MBC (Staphylococcus aureus [8]) | MIC95 (Candida albicans [9]) | MIC95 (Candida tropicalis) | MFC (Candida albicans [10]) | viability at 24 h, up to 64 µM [11] | MIC95 (Candida albicans [12]) | MIC (Escherichia coli [13]) | MBC (Escherichia coli [14]) | MFC (Candida parapsilosis [15]) | MBC (Escherichia coli [16]) | MIC (Escherichia coli [17]) | MIC (Candida albicans [18]) | also measured |
| --- | --- | --- | --- | --- | --- | --- | --- | --- | --- | --- | --- | --- | --- | --- | --- | --- | --- | --- | --- | --- | --- |
| H-RFRFFFRFR-NH2 | 8 µM | > 128 µM | 8 µM | 4 µM | 16 µM | 32 µM | 2 µM | 4 µM | 8 µM | 8 µM | 2 µM | 16 µM | 70 to 80% | 8 µM | 4 µM | 8 µM | 32 µM | 8 µM | 4 µM | 32 µM | MIC (Escherichia coli [19]): 4 µM; MIC (Escherichia coli [20]): 4 µM; MIC95 (Candida albicans [21]): 8 µM; MFC (Candida albicans [22]): 16 µM; MIC95 (Candida albicans [23]): 8 µM; MIC95 [24]: 4 µM; MFC (Candida albicans [25]): 4 µM; MFC (Candida albicans [26]): 16 µM; MIC95 (Candida albicans [27]): 8 µM; MIC95 (Candida albicans [28]): 4 µM |
| H-RLRLLLRLR-NH2 | 4 µM | > 128 µM | 8 µM | 8 µM | > 64 µM | 16 µM | 4 µM | 8 µM | 8 µM | 8 µM | 2 µM | 16 µM | 70 to 80% | 8 µM | 4 µM | 8 µM | > 64 µM | 8 µM | 4 µM | 32 µM | MIC (Escherichia coli [19]): 8 µM; MIC (Escherichia coli [20]): 8 µM; MIC95 (Candida albicans [21]): 4 µM; MFC (Candida albicans [22]): 16 µM; MIC95 (Candida albicans [23]): 4 µM; MIC95 [24]: 4 µM; MFC (Candida albicans [25]): 16 µM; MFC (Candida albicans [26]): 16 µM; MIC95 (Candida albicans [27]): 8 µM; MIC95 (Candida albicans [28]): 16 µM |
| H-RFFRRFRRFFR-NH2 | 8 µM | > 128 µM | 4 µM | 8 µM | > 64 µM | 16 µM | 2 µM | 8 µM | 8 µM | 8 µM | 2 µM | 16 µM | 70 to 80% | 8 µM | 8 µM | 8 µM | > 64 µM | 8 µM | 8 µM | 32 µM | MIC (Escherichia coli [19]): 8 µM; MIC (Escherichia coli [20]): 8 µM; MIC95 (Candida albicans [21]): 8 µM; MFC (Candida albicans [22]): 16 µM; MIC95 (Candida albicans [23]): 8 µM; MIC95 [24]: 4 µM; MFC (Candida albicans [25]): 8 µM; MFC (Candida albicans [26]): 16 µM; MIC95 (Candida albicans [27]): 8 µM; MIC95 (Candida albicans [28]): 4 µM |

Reference: ChEMBL document CHEMBL4177755, “Combating Drug-Resistant Fungi with Novel Imperfectly Amphipathic Palindromic Peptides” (J Med Chem, 2018)
